Compound activity as filed in PubChem BioAssay.
H9c2 protect: myocardial damage modulation in H9c2 cells; H9c2 cardiomyocytes, H2O2 injury protection, ATPLite, 2 h; protection from H2O2 cell death, % at 20 µM; 360,000 compounds, 0.63% hits;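 active = compounds giving at least 50% protection of heart cells from peroxide-induced death in the single-dose screen, raw or plate-pattern-corrected value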;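 also: 0% = DMSO wells with peroxide and 100% = DMSO wells without peroxide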
hiPSC survival: hiPSC single-cell survival enhancement. survival enhancement, % at 20 µM. ATPlite luminescence; 100% = ROCK inhibitor wells, 0% = DMSO. 360,000 compounds, 0.044% hits; in the data active = survival enhancement above about 18%;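 also: cells exposed to compounds for 16 hours before the ATP read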
SENP1 inh: SENP1 (human) catalytic domain inhibition | Q9P0U3 | recombinant SENP1 catalytic domain, CyPet-SUMO1-YPet FRET cleavage | inhibition, % at 10 µM | 360,000 compounds, 0.21% hits | AID 624204;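 active = inhibition at least 30% at 10 µM, raw YFP signal under a set limit, fluorescence ratio 0.5 to 1.5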;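 also: 0% = enzyme with DMSO and 100% = no enzyme wells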
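Assay system: hSENP1 catalytic domain, recombinant. Amount: SENP1 enzyme, 20 pM final. Schedule: 50 min reaction, RT, dark. Technique: FRET, CFP and YFP emission. Control set: no-enzyme wells low, DMSO-plus-enzyme wells high control.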
FAS-TE inh: blocks the thioesterase domain of human fatty acid synthase. recombinant FAS-TE, OMFH fluorogenic substrate, fluorescence endpoint. inhibition, % at 15 µM. 360,000 compounds, 0.67% hits. AID 602261;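 active = compounds whose normalised, plate-corrected inhibition of enzyme fluorescence in the single-dose primary screen is 50% or more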;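 also: 0% = DMSO with enzyme and 100% = substrate without enzyme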
GRIN3A LBD mod: modulators (binders) of human NR3A ligand-binding domain. NR3A LBD differential scanning fluorimetry, Tm shift; 0% = protein alone, 100% = glycine-bound protein. Tm shift relative to glycine control, % at 25 µM. 340,000 compounds, 2.5% hits;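 active = melting temperature shift of at least 10% of the positive control shift, at one fixed dose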
Arr AP2 block: inhibitors of human beta-arrestin and AP2 interaction; FITC-arrestin peptide / GST-AP2 beads, flow cytometry; AP2 beta2 appendage carries R879A mutation; inhibition, % at 10 µM; 340,000 compounds, 0.31% hits; AID 504490;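 active = inhibition above a set limit, near 3 SD of compounds lacking own fluorescence, cut at about 54% in these data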;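 also: plate controls were DMSO wells for no effect and 5 µM unlabelled arrestin peptide for full effect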
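Material – GST-tagged AP2 beta2-adaptin appendage (R879A) on 4 µm glutathione beads · Probe or stimulus – fluorescein-tagged arrestin peptide at 50 nM final · Timing – 12 min plus 1 h, RT · Detection – bead flow cytometry, FITC channel · Read-out basis – inhibition as reduced fluorescein signal on beads, percent · Medium – PBS plus Tween 20 (0.05%) and BSA (0.1%)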
* hit, by the source's call; nt = no result shown. Rows were chosen to be rich in hits. Some 4% of all compounds tested hit in one or more screens of this group.

SMILES	H9c2 protect	hiPSC survival	SENP1 inh	FAS-TE inh	GRIN3A LBD mod	Arr AP2 block
COc1ccc(NC(=O)NNC(=O)COc2ccc3ccccc3c2)cc1OC	0.8	0.6	0.5	-8.1	15.9*	37.4
Cc1ccc(-c2csc3nc[nH]c(=O)c23)c(C)c1	-6.8	2.9	-0.6	-2.8	2.0	10.0
CN(C)c1ccc(C(C(=O)NCC2CCCO2)N(Cc2ccco2)C(=O)c2snc(C(N)=O)c2N)cc1 (stereo not drawn)	52.0*	1.6	0.8	-3.1	0.4	-14.5
COc1ccc(OCC(O)Cn2c(Nc3cccc(C)c3)nc3c2c(=O)n(C)c(=O)n3C)cc1 (stereo not drawn)	64.1*	1.6	1.1	8.8	-5.3	2.1
CN1CCN(c2cc(N3CCN(C(=O)c4ccco4)CC3)c3c4c(onc24)-c2ccccc2C3=O)CC1	14.9	-0.6	49.2*	4.7	-1.6	27.2
CCCCn1c(N)c(N(C)C(=O)C2CCCC2)c(=O)[nH]c1=O	3.5	-0.3	-5.5	-8.1	14.7*	-8.7
CC(=O)N1C=CN(C(C)=O)C(c2cn(C)c3ccccc23)C1c1cn(C)c2ccccc12 (stereo not drawn)	-29.6	-1.7	3.2	4.4	13.6*	-4.5
COc1ccc(CS(=O)(=O)/C(Cl)=C(/Cl)C(=O)Nc2ccc(OC)nc2)cc1	-39.7	37.3*	0.6	34.5	-18.8	1.5
O=C(CCC(=O)OCC(=O)c1ccc(F)cc1)NC1CCCCC1	8.1	0.1	2.2	-6.2	-1.2	-2.0
O=C(Cc1cccc2c(=O)cc(-c3ccccc3)oc12)OCCN1CCOCC1	17.7	-0.4	0.9	-4.2	nt	nt
COc1ccc(-c2ccc([C@H]3[C@H]4C=CC[C@@H](C)[C@@H]4C(=O)N3Cc3ccccc3)c(F)c2)cc1	-11.2	4.2	-1.3	20.3	15.7*	-0.1
CCOC(=O)COc1ccc(S(=O)(=O)Nc2ccc3c(c2)OCO3)cc1	-6.9	3.5	-1.1	2.5	13.7*	0.0
O=[N+]([O-])c1ccccc1/C=C/C=N/Nc1ccc(S(=O)(=O)Nc2ccc(Cl)cc2)cc1[N+](=O)[O-]	-14.6	0.1	6.4	46.4	11.1*	8.4
FC(F)(F)c1ccccc1Cc1c(-c2cccc(Cl)c2)nc2ccc(Cl)cn12	-3.4	-1.3	-16.8	18.0	nt	nt
COc1ccc(NS(=O)(=O)c2ccc(C(=O)NCC3(N4CCOCC4)CCCCC3)cc2)cc1	1.2	0.1	0.2	0.9	-1.6	-7.8
CN(CC(=O)Nc1ccc(Cl)c(C(F)(F)F)c1)C(=O)COc1cccc2cccnc12	-2.5	4.1	5.1	7.7	nt	nt
CCOc1ccc2nc3ccc4[nH]onc4c3c2c1	-11.6	3.8	-23.7	-48.0	30.8*	28.0
CCCn1c(CCNc2nc(-c3ccc(Cl)c([N+](=O)[O-])c3)cs2)nc2cc(Cl)c(Cl)cc21	-8.5	-0.2	1.4	21.1	13.4*	2.6
Cc1cc(C)nc(N/N=C/c2c[nH]c3ccccc23)n1	2.9	3.6	-3.3	-8.0	0.8	9.2
O=C(Nc1cc(C(F)(F)F)cc(C(F)(F)F)c1)O[C@@H]1c2ccccc2[C@@H]2Cc3csc[n+]3[C@H]12	nt	0.4	-1.1	-127.5	nt	nt
O=c1[nH]c(O)c(/C=C2\C=Nc3ccc(Br)cc32)[nH]1	11.2	-0.2	-4.8	-4.2	41.5*	-1.4
Cc1sc2ncnc(N/N=C/c3ccc(O)cc3)c2c1C	-6.3	-0.5	10.9	-1.3	35.0*	-7.3
Nc1c(C(=O)N2CCOCC2)sc2nc(N3CCOCC3)c3c(c12)CCCC3	16.1	0.1	-19.7	1.2	3.7	1.8
Cc1ccccc1-c1ccc(C(=O)Nc2cccc(F)c2)o1	-21.5	-2.8	-0.8	21.9	-5.2	27.0
CC(O)(c1cccc(F)c1)c1nc(-c2ccc3ccccc3c2)cs1 (stereo not drawn)	-14.0	-0.8	-0.3	23.8	nt	nt
SMILES	H9c2 protect	hiPSC survival	SENP1 inh	FAS-TE inh	GRIN3A LBD mod	Arr AP2 block
O=C(OCC(=O)c1c[nH]c2ccccc12)c1cc2ccccc2cc1O	-7.2	0.4	-9.9	0.2	32.2*	8.4
NS(=O)(=O)c1ccc(NC(=O)/C=C/c2ccc3c(c2)OCO3)cc1	-5.0	-0.7	-0.2	-0.6	12.5*	-12.2
Cc1ccc(SC(C)C(=O)N2CCCC2)cc1 (stereo not drawn)	6.7	0.4	2.1	-10.6	12.1*	2.7
C=CCn1c(COc2ccccc2)nnc1SCC(=O)N/N=C/c1cc(Cl)ccc1O	85.6*	4.3	-22.0	12.7	-6.4	28.2
Nc1nc(Nc2ccccc2)nc(N2CCOCC2)c1[N+](=O)[O-]	-2.6	1.9	2.4	-2.2	1.2	9.3
O=C(Nc1nc(-c2ccccn2)cs1)Nc1ccc(F)cc1F	45.6	-0.4	2.6	0.2	14.0*	5.6
O=C(/C=C/c1ccccc1)N1CCN(c2ccc([N+](=O)[O-])c(N3CCOCC3)c2)CC1	13.0	1.3	-0.3	6.3	20.1*	-7.6
Cc1ccc(S(=O)(=O)N2CCCCC2)cc1NC(=O)COC(=O)C1CC2C=CC1C2 (stereo not drawn)	-9.3	-1.6	2.1	3.4	10.3*	-3.8
COc1ccccc1OCC(O)Cn1nc(C)cc1C (stereo not drawn)	5.4	-2.1	2.7	-6.9	0.0	-5.3
CCC(=O)Nc1ccc(S(=O)(=O)NC[C@H]2O[C@@H](n3cnc4c(=O)[nH]c(N)nc43)[C@H](O)[C@@H]2O)cc1	3.0	0.5	-2.8	-5.8	nt	nt
O=C(Nc1ccc(Br)c(C(F)(F)F)c1)c1ccccc1	-11.4	1.1	1.7	42.2	7.6	-1.1
O=C(O)c1ccc(/C=C2/SC(=S)N(Cc3ccccc3)C2=O)cc1	-0.6	-0.5	1.7	20.8	19.9*	-10.3
CC1(c2nc3ccccc3[nH]2)CCC(=O)N1Cc1cccs1 (stereo not drawn)	2.8	-0.9	-1.2	-13.8	nt	nt
COc1cc(NS(=O)(=O)c2ccc(NC(=S)NC(=O)c3sc4ccccc4c3Cl)cc2)nc(OC)n1	0.4	2.1	-3.7	-3.5	-1.8	29.1
O=C(/C=C/c1c[nH]c2ccccc12)c1ccccc1	-17.8	-0.4	-26.0	-3.3	23.8*	4.3
Cc1ccc(/C=N/NC(=O)c2cc(-c3ccc(C)o3)[nH]n2)cc1	4.8	-0.4	1.5	-0.2	34.5*	7.9
COC(=O)[C@]12CCCCC=C1N(CCC1=CCCCC1)C(=O)[C@H](CC(=O)N1CCN(C(=O)c3ccco3)CC1)C2	nt	0.2	-0.2	-0.8	nt	nt
Cc1ccc(NC(=O)COC(=O)C2CC3C=CC2C3)cc1S(=O)(=O)N1CCCCC1 (stereo not drawn)	-12.9	1.2	3.2	21.0	-7.4	14.1
COc1cccc(C(=O)Nc2ccc(NC(=O)Cc3ccccc3)cc2)c1	0.5	0.1	1.6	0.8	7.6	-2.5
COCCCNC(=O)CCn1c(=O)c2ccccc2n(Cc2cccc([N+](=O)[O-])c2)c1=O	2.4	-0.4	0.5	41.9	-0.4	0.0
Cc1cc(C)nc(NS(=O)(=O)c2ccc(NC(=O)c3ccc(S(=O)(=O)N4CC(C)OC(C)C4)cc3)cc2)n1 (stereo not drawn)	1.7	-3.3	-1.0	-5.1	2.9	3.1
Cc1nnc(N/N=C/c2c[nH]c3ccccc23)[nH]c1=O	7.5	0.0	-0.3	-7.5	25.0*	36.4
CC(OC(=O)Nc1cccc(Cl)c1)C(=O)O (stereo not drawn)	5.4	-0.4	0.3	-4.0	nt	-13.8
